Laboratory results published in ChEMBL document CHEMBL1140405, “6-Acylamino-2-aminoquinolines as potent melanin-concentrating hormone 1 receptor antagonists. Identification, structure-activity relationship, and investigation of binding mode” (J Med Chem, 2005).
Converted amounts (≈) assume the structure as drawn. “And” between values parts separate entries of the source, which are not always exact repeats. Equal values may be shown once.

Legend:
[1] = biological target: T1, 5-hydroxytryptamine receptor 2C (Homo sapiens, UniProt P28335); test: Inhibitory concentration against human 5-hydroxytryptamine 2C receptor expressed in CHO-K1 cells using [3H]mesulergine; assay type: cell-based
T1 sequence (P28335 whole entry): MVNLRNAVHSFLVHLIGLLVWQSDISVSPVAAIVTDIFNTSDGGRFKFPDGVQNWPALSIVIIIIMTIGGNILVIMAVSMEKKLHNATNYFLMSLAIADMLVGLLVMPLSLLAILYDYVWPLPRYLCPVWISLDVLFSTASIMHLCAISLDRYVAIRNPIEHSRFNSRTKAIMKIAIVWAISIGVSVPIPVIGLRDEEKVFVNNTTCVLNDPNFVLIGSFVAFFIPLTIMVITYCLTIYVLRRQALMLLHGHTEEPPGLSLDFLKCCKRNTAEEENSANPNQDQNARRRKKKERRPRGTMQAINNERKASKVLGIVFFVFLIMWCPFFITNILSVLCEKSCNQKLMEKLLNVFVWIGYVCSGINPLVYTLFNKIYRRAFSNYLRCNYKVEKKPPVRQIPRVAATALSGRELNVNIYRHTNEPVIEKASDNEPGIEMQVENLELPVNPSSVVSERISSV
Summary of the method: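 SPA competition binding on purchased membranes from CHO-K1 cells expressing h5-HT2c (4 μg/well), with YSi-WGA beads (0.4 mg/well) and [3H]mesulergine tracer, across various test-compound concentrations. Buffer is 50 mM Tris pH 7.7, 50 mM MgCl2 and 0.1% pargyline. Nonspecific binding uses 1 μM cold mesulergine. IC50 is taken by nonlinear regression.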

[2] = biological target: Melanin-concentrating hormone receptor 2 (Homo sapiens, UniProt Q969V1); test: Displacement of 30 pM [125I]-MCH from human MCH2R expressed in CHO-K1 in whole-cell binding assay
[3] = Solubility was determined by addition of 10 mM DMSO solution of test compound to PBS (pH 7) until opalescence
[4] = biological target: Melanin-concentrating hormone receptor 1 (Homo sapiens, UniProt Q99705); test: Displacement of 150p M [125I]MCH from human MCH1R expressed in CHO-K1 cells at 10 uM; assay type: cell-based
[5] = biological target: Sodium-dependent dopamine transporter (Homo sapiens, UniProt Q01959); test: Inhibitory concentration against dopamine transporter
[6] = biological target: T2, Adrenergic receptor alpha-2 (Homo sapiens, UniProt P08913+P18825+P18089); test: Inhibitory concentration against alpha-2 adrenergic receptor; assay type: protein assay
T2 sequence (P08913 whole entry): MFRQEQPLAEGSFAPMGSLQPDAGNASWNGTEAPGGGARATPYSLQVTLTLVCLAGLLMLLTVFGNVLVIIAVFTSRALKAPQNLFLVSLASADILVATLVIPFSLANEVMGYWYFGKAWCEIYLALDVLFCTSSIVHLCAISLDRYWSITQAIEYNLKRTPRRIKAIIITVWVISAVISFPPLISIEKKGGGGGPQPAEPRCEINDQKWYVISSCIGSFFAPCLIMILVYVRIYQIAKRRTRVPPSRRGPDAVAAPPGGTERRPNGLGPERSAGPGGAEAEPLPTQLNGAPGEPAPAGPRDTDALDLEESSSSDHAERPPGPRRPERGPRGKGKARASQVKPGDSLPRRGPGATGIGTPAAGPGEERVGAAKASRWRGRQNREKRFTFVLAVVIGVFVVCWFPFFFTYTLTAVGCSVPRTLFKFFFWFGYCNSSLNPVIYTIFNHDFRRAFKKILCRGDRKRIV
T2 sequence (P18825 whole entry): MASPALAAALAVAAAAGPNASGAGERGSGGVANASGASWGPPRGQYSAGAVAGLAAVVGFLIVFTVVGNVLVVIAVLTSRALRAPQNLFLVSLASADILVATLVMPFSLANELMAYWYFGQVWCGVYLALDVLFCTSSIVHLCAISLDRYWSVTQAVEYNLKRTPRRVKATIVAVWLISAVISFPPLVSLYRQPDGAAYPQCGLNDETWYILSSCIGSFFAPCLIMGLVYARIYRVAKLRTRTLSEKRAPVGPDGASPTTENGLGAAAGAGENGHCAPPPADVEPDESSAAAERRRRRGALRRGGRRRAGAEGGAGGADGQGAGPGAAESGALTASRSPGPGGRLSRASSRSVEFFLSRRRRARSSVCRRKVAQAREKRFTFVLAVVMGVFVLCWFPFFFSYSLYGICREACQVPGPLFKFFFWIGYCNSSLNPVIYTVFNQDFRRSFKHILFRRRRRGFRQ
T2 sequence (P18089 whole entry): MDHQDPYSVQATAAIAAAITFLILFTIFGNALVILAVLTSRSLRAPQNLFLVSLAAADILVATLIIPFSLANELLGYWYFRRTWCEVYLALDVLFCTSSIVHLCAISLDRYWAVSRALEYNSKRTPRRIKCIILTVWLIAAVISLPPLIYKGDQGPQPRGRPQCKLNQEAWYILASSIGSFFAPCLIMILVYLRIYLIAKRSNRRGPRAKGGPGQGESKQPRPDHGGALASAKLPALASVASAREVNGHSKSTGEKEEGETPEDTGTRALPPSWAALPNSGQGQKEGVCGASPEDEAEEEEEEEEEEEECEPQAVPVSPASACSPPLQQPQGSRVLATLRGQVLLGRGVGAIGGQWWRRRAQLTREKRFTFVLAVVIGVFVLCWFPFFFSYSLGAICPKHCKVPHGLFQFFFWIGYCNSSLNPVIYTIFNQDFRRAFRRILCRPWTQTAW

[7] = biological target: 5-hydroxytryptamine receptor 1B (Homo sapiens, UniProt P28222); test: Inhibitory concentration against 5-hydroxytryptamine 1B receptor
[8] = biological target: 5-hydroxytryptamine receptor 2A (Homo sapiens, UniProt P28223); test: Inhibitory concentration against 5-hydroxytryptamine 2A receptor
[9] = biological target: T3, Muscarinic acetylcholine receptor M1 (Homo sapiens, UniProt P11229); test: Inhibitory concentration against muscarinic acetylcholine receptor M1
T3 sequence (P11229 whole entry): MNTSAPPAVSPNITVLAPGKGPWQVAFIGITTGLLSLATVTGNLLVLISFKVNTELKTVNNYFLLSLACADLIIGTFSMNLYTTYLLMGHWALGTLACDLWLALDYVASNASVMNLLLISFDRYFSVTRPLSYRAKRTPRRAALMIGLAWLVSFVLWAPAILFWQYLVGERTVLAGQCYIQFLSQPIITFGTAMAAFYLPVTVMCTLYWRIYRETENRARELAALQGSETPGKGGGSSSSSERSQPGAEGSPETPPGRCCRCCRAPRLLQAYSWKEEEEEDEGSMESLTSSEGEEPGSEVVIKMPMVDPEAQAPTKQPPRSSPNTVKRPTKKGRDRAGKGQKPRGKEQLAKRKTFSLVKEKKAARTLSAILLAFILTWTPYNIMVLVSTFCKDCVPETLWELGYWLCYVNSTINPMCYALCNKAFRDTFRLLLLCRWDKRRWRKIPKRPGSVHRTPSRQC

[10] = biological target: T4, Muscarinic acetylcholine receptor M2 (Homo sapiens, UniProt P08172); test: Inhibitory concentration against muscarinic acetylcholine receptor M2
T4 sequence (P08172 whole entry): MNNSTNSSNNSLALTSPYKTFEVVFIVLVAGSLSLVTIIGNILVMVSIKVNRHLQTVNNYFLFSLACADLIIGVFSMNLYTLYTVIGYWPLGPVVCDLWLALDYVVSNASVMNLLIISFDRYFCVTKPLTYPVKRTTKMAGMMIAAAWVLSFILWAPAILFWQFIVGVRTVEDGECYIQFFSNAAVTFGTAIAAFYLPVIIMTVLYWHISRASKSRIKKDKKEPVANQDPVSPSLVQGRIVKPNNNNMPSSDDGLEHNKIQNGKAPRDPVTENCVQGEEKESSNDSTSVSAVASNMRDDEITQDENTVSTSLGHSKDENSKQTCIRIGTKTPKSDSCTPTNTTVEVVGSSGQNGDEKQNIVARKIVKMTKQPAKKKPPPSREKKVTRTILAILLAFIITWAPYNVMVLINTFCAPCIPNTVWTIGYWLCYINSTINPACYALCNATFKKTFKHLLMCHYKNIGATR

D(1A) dopamine receptor = D(1A) dopamine receptor (Homo sapiens, UniProt P21728); test: Inhibitory concentration against dopamine receptor D1
D(3) dopamine receptor = D(3) dopamine receptor (Homo sapiens, UniProt P35462); test: Inhibitory concentration against dopamine receptor D3
Histamine H1 receptor = Histamine H1 receptor (Homo sapiens, UniProt P35367); test: Inhibitory concentration against histamine H1 receptor
Histamine H2 receptor = Histamine H2 receptor (Homo sapiens, UniProt P25021); test: Inhibitory concentration against histamine H2 receptor
Histamine H2 receptor, sequence (P25021 whole entry): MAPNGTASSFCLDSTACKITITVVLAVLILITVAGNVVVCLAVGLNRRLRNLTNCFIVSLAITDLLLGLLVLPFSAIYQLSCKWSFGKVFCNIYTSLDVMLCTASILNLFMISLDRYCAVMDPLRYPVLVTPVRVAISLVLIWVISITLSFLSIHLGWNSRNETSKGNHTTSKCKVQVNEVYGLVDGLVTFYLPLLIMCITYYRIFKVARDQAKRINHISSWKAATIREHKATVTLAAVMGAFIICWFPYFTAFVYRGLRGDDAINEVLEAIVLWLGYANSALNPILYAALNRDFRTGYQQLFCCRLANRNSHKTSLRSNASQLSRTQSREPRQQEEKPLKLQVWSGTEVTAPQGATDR

Melanin-concentrating hormone receptor 1, sequence (Q99705 whole entry): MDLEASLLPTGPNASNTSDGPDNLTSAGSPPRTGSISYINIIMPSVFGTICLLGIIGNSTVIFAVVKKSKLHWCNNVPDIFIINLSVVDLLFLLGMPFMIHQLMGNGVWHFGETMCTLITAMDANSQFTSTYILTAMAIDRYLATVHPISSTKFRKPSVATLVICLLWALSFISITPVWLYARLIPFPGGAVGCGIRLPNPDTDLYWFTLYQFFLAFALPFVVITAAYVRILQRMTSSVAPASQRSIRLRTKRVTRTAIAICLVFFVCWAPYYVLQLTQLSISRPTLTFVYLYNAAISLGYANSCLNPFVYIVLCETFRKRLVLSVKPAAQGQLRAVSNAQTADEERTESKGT
Melanin-concentrating hormone receptor 2, sequence (Q969V1 whole entry): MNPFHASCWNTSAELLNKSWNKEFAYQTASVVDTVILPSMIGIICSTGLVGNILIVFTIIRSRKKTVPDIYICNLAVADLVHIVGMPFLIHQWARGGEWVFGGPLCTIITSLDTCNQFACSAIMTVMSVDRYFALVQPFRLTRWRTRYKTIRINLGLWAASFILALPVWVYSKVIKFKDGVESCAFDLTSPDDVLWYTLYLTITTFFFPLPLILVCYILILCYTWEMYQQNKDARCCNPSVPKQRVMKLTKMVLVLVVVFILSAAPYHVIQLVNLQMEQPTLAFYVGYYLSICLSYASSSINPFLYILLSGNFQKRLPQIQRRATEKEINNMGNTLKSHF
D(3) dopamine receptor, sequence (P35462 whole entry): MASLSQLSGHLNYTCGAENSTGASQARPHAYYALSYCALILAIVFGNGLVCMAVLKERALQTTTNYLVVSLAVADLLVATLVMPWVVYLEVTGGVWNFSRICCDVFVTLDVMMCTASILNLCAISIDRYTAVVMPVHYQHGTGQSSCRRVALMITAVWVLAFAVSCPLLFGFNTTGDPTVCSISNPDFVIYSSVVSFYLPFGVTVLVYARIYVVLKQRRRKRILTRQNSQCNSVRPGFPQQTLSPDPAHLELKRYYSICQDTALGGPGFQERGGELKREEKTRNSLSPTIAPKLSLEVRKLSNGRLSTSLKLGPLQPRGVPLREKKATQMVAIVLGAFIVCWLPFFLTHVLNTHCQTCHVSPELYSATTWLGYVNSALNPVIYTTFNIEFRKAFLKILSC
Sodium-dependent dopamine transporter, sequence (Q01959 whole entry): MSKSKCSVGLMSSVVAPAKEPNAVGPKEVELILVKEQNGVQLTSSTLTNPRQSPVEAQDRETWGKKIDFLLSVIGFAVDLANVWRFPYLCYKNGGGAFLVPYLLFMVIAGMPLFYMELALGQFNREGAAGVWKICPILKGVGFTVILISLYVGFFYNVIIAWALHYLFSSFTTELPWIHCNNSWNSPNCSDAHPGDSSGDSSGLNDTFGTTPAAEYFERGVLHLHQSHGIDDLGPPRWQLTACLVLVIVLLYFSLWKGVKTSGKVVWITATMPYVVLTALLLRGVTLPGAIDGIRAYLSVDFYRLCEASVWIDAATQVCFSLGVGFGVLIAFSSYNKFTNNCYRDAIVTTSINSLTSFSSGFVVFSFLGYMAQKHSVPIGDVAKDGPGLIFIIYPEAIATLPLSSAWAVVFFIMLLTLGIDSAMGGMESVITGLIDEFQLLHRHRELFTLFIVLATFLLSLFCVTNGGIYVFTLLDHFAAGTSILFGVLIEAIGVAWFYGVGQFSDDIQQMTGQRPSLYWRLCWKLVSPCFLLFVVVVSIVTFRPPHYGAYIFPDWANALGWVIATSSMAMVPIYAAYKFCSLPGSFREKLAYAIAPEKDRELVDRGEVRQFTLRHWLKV
Histamine H1 receptor, sequence (P35367 whole entry): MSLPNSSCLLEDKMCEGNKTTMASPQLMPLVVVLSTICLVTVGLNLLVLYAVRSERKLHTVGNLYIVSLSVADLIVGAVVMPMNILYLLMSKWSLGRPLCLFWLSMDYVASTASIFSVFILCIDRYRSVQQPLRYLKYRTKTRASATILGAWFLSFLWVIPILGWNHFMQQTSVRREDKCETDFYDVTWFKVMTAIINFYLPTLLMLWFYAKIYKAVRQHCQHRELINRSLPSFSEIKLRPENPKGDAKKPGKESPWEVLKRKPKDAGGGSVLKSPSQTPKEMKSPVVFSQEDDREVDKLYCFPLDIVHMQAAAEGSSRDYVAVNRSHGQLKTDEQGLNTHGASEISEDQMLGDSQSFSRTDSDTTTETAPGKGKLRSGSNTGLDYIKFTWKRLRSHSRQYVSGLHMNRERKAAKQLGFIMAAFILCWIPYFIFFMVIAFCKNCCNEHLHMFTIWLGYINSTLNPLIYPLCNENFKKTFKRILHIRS
5-hydroxytryptamine receptor 1B, sequence (P28222 whole entry): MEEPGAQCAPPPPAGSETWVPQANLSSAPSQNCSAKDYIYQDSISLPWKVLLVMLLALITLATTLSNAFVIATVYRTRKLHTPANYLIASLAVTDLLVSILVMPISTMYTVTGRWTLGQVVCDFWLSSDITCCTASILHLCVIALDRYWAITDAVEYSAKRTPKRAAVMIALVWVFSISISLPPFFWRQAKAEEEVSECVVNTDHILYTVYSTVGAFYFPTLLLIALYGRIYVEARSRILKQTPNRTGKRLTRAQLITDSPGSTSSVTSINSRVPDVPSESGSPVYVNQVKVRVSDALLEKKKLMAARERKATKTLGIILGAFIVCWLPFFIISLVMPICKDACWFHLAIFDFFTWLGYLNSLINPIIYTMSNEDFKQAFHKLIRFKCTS
D(1A) dopamine receptor, sequence (P21728 whole entry): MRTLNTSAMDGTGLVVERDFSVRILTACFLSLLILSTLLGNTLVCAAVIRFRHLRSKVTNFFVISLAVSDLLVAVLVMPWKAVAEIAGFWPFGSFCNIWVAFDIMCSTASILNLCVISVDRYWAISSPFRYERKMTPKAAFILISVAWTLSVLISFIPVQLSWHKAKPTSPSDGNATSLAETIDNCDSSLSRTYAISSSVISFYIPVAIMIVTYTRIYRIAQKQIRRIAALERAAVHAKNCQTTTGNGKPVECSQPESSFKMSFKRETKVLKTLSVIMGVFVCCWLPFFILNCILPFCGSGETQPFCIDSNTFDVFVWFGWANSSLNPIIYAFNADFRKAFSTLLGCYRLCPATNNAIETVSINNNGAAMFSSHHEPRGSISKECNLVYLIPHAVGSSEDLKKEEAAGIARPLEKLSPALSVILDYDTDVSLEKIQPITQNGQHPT
5-hydroxytryptamine receptor 2A, sequence (P28223 whole entry): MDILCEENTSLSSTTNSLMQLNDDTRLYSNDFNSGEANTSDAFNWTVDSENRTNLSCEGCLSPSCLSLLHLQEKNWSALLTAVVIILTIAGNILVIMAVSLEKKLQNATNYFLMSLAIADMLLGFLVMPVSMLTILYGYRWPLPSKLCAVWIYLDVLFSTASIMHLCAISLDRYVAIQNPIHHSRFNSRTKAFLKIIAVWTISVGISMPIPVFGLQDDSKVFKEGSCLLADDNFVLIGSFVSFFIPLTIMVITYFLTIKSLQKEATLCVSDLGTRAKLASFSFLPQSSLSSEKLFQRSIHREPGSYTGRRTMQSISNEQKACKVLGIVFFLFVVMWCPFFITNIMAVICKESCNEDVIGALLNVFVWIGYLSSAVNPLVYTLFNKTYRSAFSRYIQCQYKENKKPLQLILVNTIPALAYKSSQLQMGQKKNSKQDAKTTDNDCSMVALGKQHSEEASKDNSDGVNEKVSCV

SMILES	IC50 [1]	IC50 [2] [µM]	other results
Cc1cc(NCCCN(C)C)nc2ccc(NC(=O)COc3ccc(OC(F)(F)F)cc3)cc12	4 µM	7.1	
Cc1cc(N2CCNCC2)nc2ccc(NC(=O)/C=C/c3ccc(OC(F)(F)F)cc3)cc12	1.1 µM	> 10	solubility kinetic ([3]; buffer): 25 µM (≈ 11.4 µg/mL)
Cc1cc(N(C)CCO)nc2ccc(NC(=O)/C=C/c3ccc(OC(F)(F)F)cc3)cc12	> 10 µM	6.4	
COc1ccc(OC)c(/C=C/C(=O)Nc2ccc3nc(N4CCN(C)CC4)cc(C)c3c2)c1			inhibition [4]: 47%
CCN1CCCC1CNc1cc(C)c2cc(NC(=O)COc3ccc(OC(F)(F)F)cc3)ccc2n1 (stereo not given)	4.7 µM	> 10	
Cc1cc(N2CCC(N3CCCC3)CC2)nc2ccc(NC(=O)COc3ccc(OC(F)(F)F)cc3)cc12		6.3	
Cc1cc(N(C)CCO)nc2ccc(NC(=O)COc3ccc(Cl)cc3Cl)cc12	5.9 µM	> 10	solubility kinetic ([3]; PBS): 5 µM (≈ 2.17 µg/mL)
Cc1cc(N(C)CCN(C)C)nc2ccc(NC(=O)COc3ccc(Cl)cc3Cl)cc12		4.5	solubility kinetic ([3]; PBS): 80 µM (≈ 36.9 µg/mL)
Cc1cc(NCCN(C)C)nc2ccc(NC(=O)/C=C/c3ccc(OC(F)(F)F)cc3)cc12	5.7 µM	8.4	
Cc1cc(N2CCOCC2)nc2ccc(NC(=O)COc3ccc(Cl)cc3Cl)cc12			solubility kinetic ([3]; PBS): 10 µM (≈ 4.46 µg/mL)
Cc1cc(N2CCN(c3ncccn3)CC2)nc2ccc(NC(=O)COc3ccc(Cl)cc3Cl)cc12			inhibition [4]: 41%
Cc1cc(NC(C)CN(C)C)nc2ccc(NC(=O)/C=C/c3ccc(OC(F)(F)F)cc3)cc12 (stereo not given)	18 µM		
Cc1cc(N2CCN(C)CC2)nc2ccc(NC(=O)COc3ccc(Cl)cc3Cl)cc12	0.61 µM	> 10	solubility kinetic ([3]; buffer): 25 µM (≈ 11.5 µg/mL)
CCOc1ccc(/C=C/C(=O)Nc2ccc3nc(N4CCN(C)CC4)cc(C)c3c2)cc1OC			inhibition [4]: 52%
CC(=O)OCCN(C)c1cc(C)c2cc(NC(=O)COc3ccc(Cl)cc3Cl)ccc2n1		> 10	
Cc1cc(N2CCNCC2)nc2ccc(NC(=O)COc3ccc(Cl)cc3Cl)cc12	2 µM	3.7	solubility kinetic ([3]; buffer): 25 µM (≈ 11.1 µg/mL)
Cc1cc(N2CCCNCC2)nc2ccc(NC(=O)/C=C/c3ccc(OC(F)(F)F)cc3)cc12	1.6 µM		
CCN1CCN(c2cc(C)c3cc(NC(=O)/C=C/c4ccccc4OC(C)C)ccc3n2)CC1			inhibition [4]: 41%
Cc1cc(N2CCC(N)CC2)nc2ccc(NC(=O)COc3ccc(OC(F)(F)F)cc3)cc12		4.7	solubility kinetic ([3]; PBS): 150 µM (≈ 71.2 µg/mL)
Cc1cc(N2CCOCC2)nc2ccc(NC(=O)COc3ccc(OC(F)(F)F)cc3)cc12	> 10 µM	> 10	solubility kinetic ([3]; PBS): 25 µM (≈ 11.5 µg/mL)
CCN1CCN(c2cc(C)c3cc(NC(=O)c4cc(=O)c5ccccc5o4)ccc3n2)CC1			inhibition [4]: 71%
CCN1CCN(c2cc(C)c3cc(NC(=O)c4ccc(OC)cc4)ccc3n2)CC1			inhibition [4]: 40%
Cc1cc(OCCN(C)C)nc2ccc(NC(=O)COc3ccc(Cl)cc3Cl)cc12	2.6 µM and 2.5 µM	8.7	IC50 [5]: > 10 µM; IC50 [6]: 0.25 µM; IC50 [7]: 0.2 µM; IC50 [8]: 0.61 µM; IC50 [9]: 1.7 µM; IC50 [10]: 4.5 µM; IC50 (D(1A) dopamine receptor): 7.5 µM; IC50 (D(3) dopamine receptor): 0.0013 µM; IC50 (Histamine H1 receptor): 3.5 µM; IC50 (Histamine H2 receptor): 0.87 µM
Cc1cc(N2CC3CC2CN3)nc2ccc(NC(=O)COc3ccc(OC(F)(F)F)cc3)cc12 (stereo not given)		6.8	solubility kinetic ([3]; PBS): 150 µM (≈ 70.9 µg/mL)
CNCCN(C)c1cc(C)c2cc(NC(=O)COc3ccc(Cl)cc3Cl)ccc2n1	0.77 µM		solubility kinetic ([3]; buffer): 100 µM (≈ 44.7 µg/mL)
Cc1cc(N2CCN(C)CC2)nc2ccc(NC(=O)COc3ccc(OC(F)(F)F)cc3)cc12			solubility kinetic ([3]; PBS): 120 µM (≈ 56.9 µg/mL)
